Screening data as filed in PubChem.
Rows were chosen to be rich in hits. Some 2.7% of all compounds tested hit in one or more screens of this group.
PAFAH1B3 FP inh: PAFAH1B3 (human) inhibition | recombinant PAFAH1B3, FP-rhodamine probe, fluorescence polarization | 0.28% of 340,000 active | AID 492972 | inhibition, % at 3.39 µM;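 active = inhibition above the screen-wide average of all tested compounds plus 3 SD, cut at about 25% in these data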;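 note: 0% = enzyme with DMSO only and 100% = wells lacking PAFAH1B3 protein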
Target sequence (Q15102 whole entry, looked up): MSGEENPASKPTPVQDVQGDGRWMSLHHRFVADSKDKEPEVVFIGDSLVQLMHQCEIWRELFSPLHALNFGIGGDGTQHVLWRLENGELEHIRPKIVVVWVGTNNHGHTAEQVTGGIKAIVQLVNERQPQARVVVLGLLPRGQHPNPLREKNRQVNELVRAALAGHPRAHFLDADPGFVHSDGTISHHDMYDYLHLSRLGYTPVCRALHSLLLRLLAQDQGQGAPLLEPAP
RBBP9 inhibitor: human RBBP9 hydrolase inhibition | O75884 | recombinant RBBP9, FP-Rh probe fluorescence polarization | inhibition, % at 7.94 µM | 0.2% of 220,000 active | AID 1515;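 active = inhibition above the campaign mean of all tested compounds plus 3 SD, cut at about 14% in these data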;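 note: plate controls were DMSO wells with RBBP9 for no effect and wells lacking RBBP9 protein for full effect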
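Assay system: recombinant human RBBP9; Reagent: Serine-hydrolase probe FP-Rh, 375 nM pre-mixing; Doses: 7.94 µM single dose, 0.794% DMSO; Incubation: 30 min then 45 min, 25 °C; Detection: fluorescence polarization (mP), excitation 525 nm, emission 598 nm; Evaluation: percent inhibition from mP, scaled between DMSO and no-protein wells.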
PAFAH2 inh: inhibitors of human PAFAH2. recombinant PAFAH2, FP-rhodamine activity probe, fluorescence polarization. inhibition, % at 3.39 µM. AID 492956. 0.99% of 340,000 active;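 active = inhibition above the mean over all tested compounds plus 3 SD, cut at about 30% in these data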;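 note: inhibitors block probe labeling of enzyme so polarization drops; 0% = enzyme with DMSO and 100% = wells lacking PAFAH2 protein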
pPAFAH FP inh: pPAFAH (human) enzyme inhibition; Q13093; recombinant pPAFAH, FP-rhodamine probe fluorescence polarization; inhibition, % at 3.39 µM; 1.5% of 330,000 active; AID 463082;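 active = inhibition above the mean inhibition across the screen plus 3 SD, cut at about 25% in these data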;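 note: inhibitors block binding of the rhodamine activity-based probe so polarization drops; 0% = enzyme with DMSO and 100% = wells lacking pPAFAH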
Target sequence (Q13093 whole entry, looked up): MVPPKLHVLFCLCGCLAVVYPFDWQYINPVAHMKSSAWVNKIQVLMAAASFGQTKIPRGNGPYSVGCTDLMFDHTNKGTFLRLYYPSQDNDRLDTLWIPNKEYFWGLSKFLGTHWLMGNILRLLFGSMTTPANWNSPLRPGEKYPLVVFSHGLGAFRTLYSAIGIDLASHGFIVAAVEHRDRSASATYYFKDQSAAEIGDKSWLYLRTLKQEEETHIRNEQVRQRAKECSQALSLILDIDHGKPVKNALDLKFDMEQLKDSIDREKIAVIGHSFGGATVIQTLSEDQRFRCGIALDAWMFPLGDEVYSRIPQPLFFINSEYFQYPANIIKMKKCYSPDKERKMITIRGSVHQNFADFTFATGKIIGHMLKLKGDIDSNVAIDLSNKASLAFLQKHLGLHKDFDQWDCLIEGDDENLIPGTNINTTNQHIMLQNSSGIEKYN
PAFAH1B2 FP inh: blocks human PAF acetylhydrolase 1b catalytic subunit 2 | P68402 | recombinant PAFAH1B2, FP-rhodamine activity probe, fluorescence polarization | inhibition, % at 3.39 µM | 1.2% of 340,000 active;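 active = inhibition above the mean of all tested compounds plus 3 SD, cut at about 24% in these data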;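 note: 0% = enzyme with DMSO and 100% = wells lacking PAFAH1B2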
PAFAH2 confirm: PAFAH2 (human) inhibition, confirmed. shares compounds with PAFAH2 inh. recombinant PAFAH2, FP-rhodamine activity probe, fluorescence polarization. 65% of 2,300 active. AID 493030. inhibition, % at 3.39 µM;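 active = mean inhibition over three repeats above a set limit taken from the earlier primary screen, cut at about 30% in these data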;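 note: inhibitor blocks binding of rhodamine activity probe so polarization falls; 0% = enzyme with DMSO and 100% = wells lacking PAFAH2 protein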
Starred values were filed as active, the others as inactive.

Screening COc1ccc2oc(C(=O)OCC(=O)NC3CCCC3)c(C)c2c1 returned PAFAH1B3 FP inh 2.4, PAFAH2 inh 53.0*, pPAFAH FP inh 7.7, PAFAH1B2 FP inh -2.3 and PAFAH2 confirm 40.1*.
For COc1ccccc1NC(=O)CSc1nnc(Cc2cccs2)n1C the results were PAFAH1B3 FP inh 4.7, PAFAH2 inh 66.2*, pPAFAH FP inh 1.4, PAFAH1B2 FP inh 3.3 and PAFAH2 confirm 0.8.
Cc1ccc(C(=O)Nc2cccc([N+](=O)[O-])c2)cc1S(=O)(=O)Nc1ccc(C(=O)O)cc1 was read as PAFAH1B3 FP inh 1.2, RBBP9 inhibitor 5.6, PAFAH2 inh 7.7, pPAFAH FP inh -0.8 and PAFAH1B2 FP inh -0.1.
COc1ccc(CN2CCNC(=O)C2CC(=O)N(C)Cc2ccon2)c(F)c1 (stereo not given) was read as PAFAH1B3 FP inh 0.2, PAFAH2 inh 5.5, pPAFAH FP inh 1.4 and PAFAH1B2 FP inh -1.9.
For O=C(COC(=O)C1CC2C=CC1C2)Nc1cccc(S(=O)(=O)N2CCOCC2)c1 (stereo not given) the results were PAFAH1B3 FP inh 1.0, RBBP9 inhibitor 1.7, PAFAH2 inh 40.8*, pPAFAH FP inh 6.3, PAFAH1B2 FP inh 4.0 and PAFAH2 confirm 28.1.
Screening Oc1ccc(Br)cc1/C=N/n1c(C2CCCCC2)n[nH]c1=S returned PAFAH1B3 FP inh 8.3, PAFAH2 inh 11.4, pPAFAH FP inh 4.9 and PAFAH1B2 FP inh 4.2.
O=C(COC(=O)c1ccc(CO)cc1)Nc1ccc(OC(F)F)cc1 was read as PAFAH1B3 FP inh 3.6, RBBP9 inhibitor 2.5, PAFAH2 inh 81.5*, pPAFAH FP inh -5.7, PAFAH1B2 FP inh 2.3 and PAFAH2 confirm 74.2*.
For Cc1ccc(N2C(=O)/C(=C\c3ccco3)SC2=S)cc1 the results were PAFAH1B3 FP inh 1.7, RBBP9 inhibitor -3.8, PAFAH2 inh 5.2, pPAFAH FP inh 16.1 and PAFAH1B2 FP inh -0.2.
O=C(COC(=O)c1cc(=O)[nH]c2ccccc12)Nc1cccc(S(=O)(=O)N2CCOCC2)c1 was read as PAFAH1B3 FP inh 4.3, RBBP9 inhibitor -3.5, PAFAH2 inh -0.4, pPAFAH FP inh 0.7 and PAFAH1B2 FP inh 3.7.
For COc1ccc(C(=O)c2c3ccc(OC)cc3[n+]([O-])n2Cc2ccc(C(N)=O)cc2)cc1 the results were PAFAH1B3 FP inh -4.1, PAFAH2 inh 2.9, pPAFAH FP inh 6.6 and PAFAH1B2 FP inh 3.8.
O=C(c1ccc(-c2cccc(C(F)(F)F)c2)o1)N1CCCC(C(F)(F)F)C1 (stereo not given) was read as PAFAH1B3 FP inh -3.7, PAFAH2 inh 33.5*, pPAFAH FP inh 8.1, PAFAH1B2 FP inh 0.7 and PAFAH2 confirm 5.2.
For NC(=O)Nc1ccc(C(=O)OCC(=O)Nc2ccc([N+](=O)[O-])cc2C(F)(F)F)cc1 the results were PAFAH1B3 FP inh -5.3, RBBP9 inhibitor -5.7, PAFAH2 inh 66.1*, pPAFAH FP inh -6.0, PAFAH1B2 FP inh 2.0 and PAFAH2 confirm 66.0*.
`O=C(CC1SC(N2CCOCC2)=NC1=O)Nc1ccccc1Cl` (stereo not given) gave PAFAH1B3 FP inh -5.0, PAFAH2 inh -3.2, pPAFAH FP inh 0.6 and PAFAH1B2 FP inh 0.8.
Screening CC(=O)Nc1cccc(C(=O)OCC(=O)NC2CCCCCCC2)c1 returned PAFAH1B3 FP inh 9.0, PAFAH2 inh 84.2*, pPAFAH FP inh -15.9, PAFAH1B2 FP inh -1.2 and PAFAH2 confirm 83.5*.
Screening COc1ccc(C(=O)OCC(=O)NC2CC2)cc1OC returned PAFAH1B3 FP inh 4.1, PAFAH2 inh 66.6*, pPAFAH FP inh 1.1, PAFAH1B2 FP inh 2.8 and PAFAH2 confirm 55.1*.
Screening Cc1ccccc1N1CCN(C2=NC(=O)/C(=C\c3cccs3)S2)CC1 returned PAFAH1B3 FP inh 6.5, RBBP9 inhibitor -1.4, PAFAH2 inh 41.0*, pPAFAH FP inh 19.8, PAFAH1B2 FP inh 0.6 and PAFAH2 confirm 30.8*.
For O=C(NCc1ccc(Cl)cc1)N1CCN(S(=O)(=O)c2ccccc2)CC1 the results were PAFAH1B3 FP inh 2.0, PAFAH2 inh 0.1, pPAFAH FP inh -1.0 and PAFAH1B2 FP inh 5.3.
Screening COc1ccc(C/C(N)=N/OC(=O)c2cccs2)cc1 returned PAFAH1B3 FP inh 9.5, RBBP9 inhibitor -6.4, PAFAH2 inh 47.0*, pPAFAH FP inh 3.7, PAFAH1B2 FP inh 3.8 and PAFAH2 confirm 38.1*.
Screening Cc1ccccc1OCC(=O)Nc1cc(S(=O)(=O)N2CCCCC2)ccc1N1CCN(C)CC1 returned RBBP9 inhibitor 0.2 and pPAFAH FP inh 6.8.
`O=C1c2cccc3c(N4CCCCC4)ccc(c23)C(=O)N1c1ccccn1` gave PAFAH1B3 FP inh -6.4, RBBP9 inhibitor 1.4, PAFAH2 inh 1.1, pPAFAH FP inh 3.7 and PAFAH1B2 FP inh 2.9.
`CC1(C)C(=O)Nc2ccccc2N1C(=O)COC(=O)Cc1c(F)cccc1Cl` gave PAFAH1B3 FP inh 9.3, PAFAH2 inh 5.2, pPAFAH FP inh 5.8 and PAFAH1B2 FP inh 0.5.
Screening CCc1cc(/C(Cc2ccccn2)=N\O)c(O)cc1O returned PAFAH1B3 FP inh 20.8, RBBP9 inhibitor 5.0, PAFAH2 inh 14.2, pPAFAH FP inh 7.8 and PAFAH1B2 FP inh 12.7.
Screening Cc1ccc(SCc2cc(=O)n3ccsc3n2)c(C)c1 returned RBBP9 inhibitor 2.6 and pPAFAH FP inh -1.5.
Screening Cc1c(C)c2c(OCC(=O)NCC(C)C)cc3c(c2oc1=O)CCC(C)(C)O3 returned PAFAH1B3 FP inh 6.3, PAFAH2 inh 71.8*, PAFAH1B2 FP inh 4.0 and PAFAH2 confirm 51.7*.
`Cc1cc(O)c(/C=N/OCc2ccc(Cl)cc2Cl)c(=O)o1` gave PAFAH1B3 FP inh -1.4, RBBP9 inhibitor 0.6, PAFAH2 inh 85.0*, pPAFAH FP inh 2.1, PAFAH1B2 FP inh 16.8 and PAFAH2 confirm 77.0*.
O=C(O)CC/C(=C/c1cccc(NC(=O)c2ccccc2Cl)c1)c1nc2ccccc2s1 was read as PAFAH1B3 FP inh 2.3, PAFAH2 inh -1.1 and PAFAH1B2 FP inh -1.0.
N/C(Cc1ccc(Cl)cc1Cl)=N\OC(=O)c1cccs1 was read as PAFAH1B3 FP inh 3.3, RBBP9 inhibitor -8.2, PAFAH2 inh 88.3*, pPAFAH FP inh 6.9, PAFAH1B2 FP inh 14.2 and PAFAH2 confirm 83.7*.
CC1CC(C)CN(c2ccc(-n3cnnn3)cc2[N+](=O)[O-])C1 (stereo not given) was read as PAFAH1B3 FP inh 5.7, RBBP9 inhibitor -1.0, PAFAH2 inh -1.3, pPAFAH FP inh 12.8 and PAFAH1B2 FP inh 21.3.
Screening Cc1cccc(C)c1-n1c(C)nn(-c2ncc(C(F)(F)F)cc2Cl)c1=O returned PAFAH1B3 FP inh 5.3, RBBP9 inhibitor -2.6, PAFAH2 inh -2.2, pPAFAH FP inh -1.7 and PAFAH1B2 FP inh 3.9.
For Cc1cccc(/C(N)=N/OC(=O)c2cccs2)c1 the results were PAFAH1B3 FP inh -2.2, RBBP9 inhibitor -3.5, PAFAH2 inh 44.8*, pPAFAH FP inh 3.6, PAFAH1B2 FP inh 4.3 and PAFAH2 confirm 30.0*.
